PMC4467237 (Clinical Pharmacology in Drug Development, 2014)
“Also recorded” adds a separate entry of the source. Read-outs that look alike come from different tables or passages of the source. Marks after values point to notes of the source that are not given here.

Key:
[1] = healthy volunteers, cited from earlier work
[2] = Safety assessments; type: in vivo, human
How it was run: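 Healthy adults in a randomized two-sequence crossover with a 14-day washout. Each period gave an oral 400 mg interacting drug or placebo once daily for 18 days, plus a single oral 5 mg test compound on day 5 after a 10-h fast. AEs checked daily, graded mild/moderate/severe and for causality, coded in MedDRA v14.0. Vital signs taken before PK draws. Labs, 12-lead ECG and physical exam at baseline, predose and discharge. Summarized descriptively in dosed subjects with ≥1 postdose assessment.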

[3] = test system: CYP3A4; details: lenvatinib 0.1–10 µg/mL, human liver microsomes and human recombinant CYPs; ref Eisai data on file; cited from earlier work
[4] = single agent, Phase I and II studies; cited from earlier work
[5] = human; cited from earlier work
[6] = type: in vivo, human; details: for AUC(0-t) / AUC(0-inf) / Tmax / half-life: human, plasma, oral
[7] = cited from earlier work
[8] = 5 mg lenvatinib + ketoconazole 400 mg/day [B], n = 16
[9] = 5 mg lenvatinib + placebo [A], n = 16
[10] = 5 mg, arithmetic mean (SD), 5 mg lenvatinib + placebo [A], n = 16
[11] = 5 mg, geometric mean (%CV), 5 mg lenvatinib + placebo [A], n = 16
[12] = arithmetic mean (SD), 5 mg lenvatinib + ketoconazole 400 mg/day [B], n = 16
[13] = geometric mean (%CV), 5 mg lenvatinib + ketoconazole 400 mg/day [B], n = 16

In the case of `COc1cc2nccc(Oc3ccc(NC(=O)NC4CC4)c(Cl)c3)c2cc1C(N)=O` [Lenvatinib], the Median tmax ([1]; range 1–4 hours) is given as 2 h, the “Mean t½” value ([1]; range 11–57 hours) is given as 27.6 h and the “AUC0–∞” value [1] is given as 1409 ng·h/mL. The “Mean Cmax” value [1] was 144.5 ng/mL, the “Subjects reporting treatment-emergent AEs” value ([2]; following ketoconazole with lenvatinib, 18 subjects) was 44% and the “Subjects reporting treatment-emergent AEs” value ([2]; following placebo with lenvatinib, 17 subjects) was 59%. The ECG results ([2]; overall, both treatments) was “either normal or considered not clinically significant”, the “Serious TEAEs” value ([2]; overall, both treatments) was “No serious TEAEs were reported” and the “Subjects with treatment-related TEAEs” value ([2]; overall, both treatments) was 22%. The “Subjects reporting treatment-emergent AEs” value ([2]; overall, both treatments, N = 18) was 72%, the Hypertension ([2]; single-dose lenvatinib 5 mg alone or with ketoconazole, healthy subjects) was “not observed” and the “Share of CYP3A4 in the CYP-mediated metabolism of lenvatinib” value [3] was over 80%. For the same molecule, the Maximum tolerated dose [4] was 25 mg/day, the “Renal clearance as contributor to oral clearance” value [5] was 1–2% and the “Terminal exponential half-life (t½,z)” value [5] was about 28 h. The “CL/F, arithmetic mean (SD)” value [6, 8] was 7.70 (1.49) L/h, the “tlag, arithmetic mean (SD)” value [6, 8] was 0.06 (0.17) ^e h and the “CL/F, arithmetic mean (SD)” value [6, 9] was 8.78 (1.40) L/h. For the same molecule, the “tlag, arithmetic mean (SD)” value [6, 9] was 0.16 (0.24) ^b h, the “Increase in Cmax with ketoconazole versus placebo” value ([6]; 5 mg lenvatinib, ketoconazole 400 mg/day) was 19% and the “Percent extrapolation of AUC0–∞” value ([6]; across all subjects) was under 4%. The “Median time at which Cmax was achieved” value ([6]; both treatment conditions (placebo or ketoconazole)) was 3 h, the AUC(0-t) [6, 10] was 571 ng·h/mL and the AUC(0-t) [6, 11] was 564 ng·h/mL. It also gave an AUC(0-inf) [6, 10] of 584 ng·h/mL, an AUC(0-inf) [6, 11] of 577 ng·h/mL and a Tmax ([6]; 5 mg, tmax median (range), 5 mg lenvatinib + placebo [A]) of 3 h. For the same molecule, the Tmax ([6]; 5 mg, tmax, arithmetic mean (SD), 5 mg lenvatinib + placebo [A], n = 16) was 3.13 h, the half-life ([6]; 5 mg, t½ median (range), 5 mg lenvatinib + placebo [A]) was 29 h and the AUC(0-t) [6, 12] was 661 ng·h/mL. It also gave an AUC(0-t) [6, 13] of 647 ng·h/mL, an AUC(0-inf) [6, 12] of 676 ng·h/mL and an AUC(0-inf) [6, 13] of 662 ng·h/mL. For the same molecule, the Tmax ([6]; tmax median (range), 5 mg lenvatinib + ketoconazole [B]) was 3 h, the Tmax ([6]; tmax, arithmetic mean (SD), 5 mg lenvatinib + ketoconazole 400 mg/day [B], n = 16) was 2.56 h and the half-life ([6]; t½ median (range), 5 mg lenvatinib + ketoconazole [B]) was 29.2 h. For the same molecule, the half-life ([6]; t½, arithmetic mean (SD), 5 mg lenvatinib + ketoconazole 400 mg/day [B], n = 16) was 28.3 h, the “Decrease in apparent mean clearance in the ketoconazole treatment group” value ([6]; versus placebo) was about 12% and the “Difference in tmax, t½ or tlag between the two treatments” value ([6]; visual assessment, ketoconazole versus placebo) was “No changes; also recorded: no difference”.
For `Cc1ccc(NC(=O)c2ccc(CN3CCN(C)CC3)cc2)cc1Nc1nccc(-c2cccnc2)n1` [imatinib], the “Increase in AUC with ketoconazole coadministration” value ([7]; imatinib) is given as 40%.
For `Cc1cn(-c2cc(NC(=O)c3ccc(C)c(Nc4nccc(-c5cccnc5)n4)c3)cc(C(F)(F)F)c2)cn1` [nilotinib], the “Increase in AUC with ketoconazole coadministration” value ([7]; nilotinib) is given as “more than 200%” and the “Increase in Cmax with ketoconazole coadministration” value ([7]; nilotinib) is given as 84%.
